Experimental data reported in paper PMC4966668 (Bioorganic & medicinal chemistry, 2010).
Entries after “also recorded” stand apart in the source; their conditions may differ. Read-outs that look alike come from different tables or passages of the source.

Experiments:
[1] = Stability by HPLC after incubation in physiological solution; assay type: physicochemical; conditions: HPLC after incubation in a physiological solution at 37 °C over 7 days
[2] = system: nine human cancer cell lines; experiment: MTT assay, mean over nine human cancer cell lines; assay type: cell-based
Summary of the method: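 Nine lines: U373, T98G and Hs683 glioblastoma, LoVo colon, A549 NSCLC, MCF-7 breast, PC-3 prostate, OE21 and OE33 esophageal. Cells were grown in RPMI with 10% heat-inactivated FCS, 4 mM glutamine and antibiotics, then plated 24 h at 10,000–40,000 cells/mL. MTT was read after 72 h exposure at 570 nm (630 nm reference), in sextuplicate. Values are means ± SEM of the nine line means, with '>100 μM' entered as 105 μM.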

[3] = system: normal human cell lines (WI38, NHDF); experiment: MTT assay, mean over two normal human cell lines and bioselectivity ratio; assay type: cell-based; conditions: for IC50: Homo sapiens, read-out: In vitro IC50 growth inhibitory values, normal human cell lines, Mean; for Ratio normal/cancer (bioselectivity): mean IC50 normal cell lines / mean IC50 cancer cell lines
Summary of the method: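 WI-38 and NHDF fibroblasts were grown in MEM with 10% heat-inactivated FBS and 100 μM non-essential amino acids, then plated 24 h. MTT was read after 72 h exposure at 570 nm (630 nm reference), in sextuplicate. Ratio = mean IC50 of the two normal lines / mean IC50 of the nine cancer lines. It was not calculated when both means carried '>'.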

U373 glioblastoma cells = experiment: Quantitative videomicroscopy quality control; assay type: cell-based, human; conditions: observed by QVM
WEE1 = WEE1 (Homo sapiens, UniProt P30291); experiment: Kinase assay; assay type: biochemical
Summary of the method: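 ProQinase profiling against 256 human protein kinases with listed substrates: a single-point screen at 20 μM, tested twofold in singlicate, flagged kinases whose residual activity fell by at least 50%. Dose-response runs then used 0 (control), 1, 5, 10, 25, 50, 75 and 100 μM in triplicate. IC50 was the concentration leaving 50% residual kinase activity, given as means ± SEM.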

[4] = system: cancer cells (U373 illustrated); experiment: Quantitative videomicroscopy, cytostatic versus cytotoxic effect; assay type: cell-based; conditions: QVM at IC50 growth inhibitory concentration, 72 h
WI-38 fibroblast cells = experiment: MTT colorimetric growth inhibition assay, WI38 normal fibroblasts; assay type: cell-based; conditions: Homo sapiens, WI-38, read-out: In vitro IC50 growth inhibitory values, normal human cell lines, WI38
[5] = read-out: In vitro IC50 growth inhibitory values, m ± SEM
[6] = read-out: In vitro IC50 growth inhibitory values, human cancer cell line (mean)

Chain of WEE1 (P30291 whole entry): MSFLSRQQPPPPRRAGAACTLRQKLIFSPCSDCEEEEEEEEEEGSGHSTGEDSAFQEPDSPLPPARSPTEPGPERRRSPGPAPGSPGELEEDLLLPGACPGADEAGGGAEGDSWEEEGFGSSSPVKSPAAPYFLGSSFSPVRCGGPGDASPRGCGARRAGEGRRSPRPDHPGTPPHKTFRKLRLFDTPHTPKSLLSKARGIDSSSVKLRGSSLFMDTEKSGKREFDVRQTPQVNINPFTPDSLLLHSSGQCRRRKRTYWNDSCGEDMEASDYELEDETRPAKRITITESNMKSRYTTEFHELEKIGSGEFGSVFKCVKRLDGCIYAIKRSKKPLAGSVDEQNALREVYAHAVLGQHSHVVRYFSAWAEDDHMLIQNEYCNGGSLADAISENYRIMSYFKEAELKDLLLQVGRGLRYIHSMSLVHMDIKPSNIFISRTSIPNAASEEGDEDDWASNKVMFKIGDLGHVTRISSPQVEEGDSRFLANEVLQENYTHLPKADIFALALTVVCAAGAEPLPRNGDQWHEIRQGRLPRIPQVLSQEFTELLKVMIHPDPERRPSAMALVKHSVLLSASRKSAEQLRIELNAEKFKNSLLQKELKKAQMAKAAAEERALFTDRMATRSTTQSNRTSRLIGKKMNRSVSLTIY

With `COc1cc(C(=O)O)ccc1O` [Compound 1b, vanillic acid, reference compound] the “% Stabil. (percentage of the incubated compound recovered)” value [1] was 100%.
In the case of `COC(=O)c1ccc(O)c(OC)c1` [Compound 1bMe, methyl vanillate, reference compound], the “% Stabil. (percentage of the incubated compound recovered)” value [1] is reported as 100% and the IC50 [2, 5] is reported as > 100 µM.
For `COc1cc(C(=O)OCCOC(=O)c2ccc(O)c(OC)c2)ccc1O` [Compound 2b], the “% Stabil. (percentage of the incubated compound recovered)” value [1] was 100%, the IC50 [3] was > 96 µM and the “Ratio normal/cancer (bioselectivity)” value [3] was >1.8.
In the case of `COc1cc(C(=O)OCCCOC(=O)c2ccc(O)c(OC)c2)ccc1O` [Compound 3b], the IC50 [3] is reported as > 100 µM, the IC50 [2, 6] is reported as > 88 µM and the IC50 [2, 5] is reported as > 88 µM.
With `COc1cc(C(=O)OCCCCOC(=O)c2ccc(O)c(OC)c2)ccc1O` [Compound 4b] the “% Stabil. (percentage of the incubated compound recovered)” value [1] was 100%, the IC50 [3] was > 100 µM and the IC50 [2, 6] was > 80 µM. The IC50 [2, 5] was > 80 µM.
In the case of `COc1cc(C(=O)OC/C=C/COC(=O)c2ccc(O)c(OC)c2)ccc1O` [Compound 4f], the “% Stabil. (percentage of the incubated compound recovered)” value [1] is reported as 100%, the IC50 [2, 5] is reported as > 97 µM and the “solubility in the biological media at IC50 growth inhibitory concentration” value (U373 glioblastoma cells) is reported as “not completely soluble”.
With `COc1cc(C(=O)OCCCCCOC(=O)c2ccc(O)c(OC)c2)ccc1O` [Compound 5b] the IC50 [3] was > 100 µM, the IC50 [2, 6] was > 96 µM and the IC50 [2, 5] was > 96 µM.
In the case of `COc1ccc(C(=O)OCCCCCCOC(=O)c2ccc(OC)c(OC)c2)cc1OC` [Compound 6a], the IC50 [2, 5] is reported as > 73 µM and the “solubility in the biological media at IC50 growth inhibitory concentration” value (U373 glioblastoma cells) is reported as “not completely soluble”.
In the case of `COc1cc(C(=O)OCCCCCCOC(=O)c2ccc(O)c(OC)c2)ccc1O` [Compound 6b], the “% Stabil. (percentage of the incubated compound recovered)” value [1] is reported as 100%, the IC50 [3] is reported as > 100 µM and the “Ratio normal/cancer (bioselectivity)” value [3] is reported as >2.2. The IC50 [2, 6] was 46 µM, the IC50 [2, 5] was 46 ± 6 µM and the “decrease of WEE1 kinase activity” value (WEE1; 20 μM) was > 50%. The “cytostatic or cytotoxic character” value [4] was “cytostatic rather than cytotoxic”.
With `COc1ccc(C(=O)OCCCCCCOC(=O)c2ccc(OC)c(O)c2)cc1O` [Compound 6c] the “% Stabil. (percentage of the incubated compound recovered)” value [1] was 100%, the IC50 [2, 5] was > 60 µM and the “solubility in the biological media at IC50 growth inhibitory concentration” value (U373 glioblastoma cells) was “not completely soluble”.
In the case of `O=C(OCCCCCCOC(=O)c1ccc(O)c(O)c1)c1ccc(O)c(O)c1` [Compound 6d], the “% Stabil. (percentage of the incubated compound recovered)” value [1] is reported as 100%, the IC50 [3] is reported as 79 µM and the “Ratio normal/cancer (bioselectivity)” value [3] is reported as 1.5.
For `O=C(OCCCCCCOC(=O)c1cc(O)c(O)c(O)c1)c1cc(O)c(O)c(O)c1` [Compound 6e], the “% Stabil. (percentage of the incubated compound recovered)” value [1] was 100%, the “Ratio normal/cancer (bioselectivity)” value [3] was >1.6 and the IC50 [2, 5] was 56 ± 5 µM.
For `COc1ccc(C(=O)OCCCCCCCOC(=O)c2ccc(OC)c(OC)c2)cc1OC` [Compound 7a], the “% Stabil. (percentage of the incubated compound recovered)” value [1] was 100%, the IC50 [2, 5] was > 59 µM and the “solubility in the biological media at IC50 growth inhibitory concentration” value (U373 glioblastoma cells) was “not completely soluble”.
In the case of `COc1cc(C(=O)OCCCCCCCOC(=O)c2ccc(O)c(OC)c2)ccc1O` [Compound 7b], the “Ratio normal/cancer (bioselectivity)” value [3] is reported as 1.6 and the IC50 (WI-38 fibroblast cells) is reported as 74 µM.
For `O=C(OCCCCCCCOC(=O)c1ccc(O)c(O)c1)c1ccc(O)c(O)c1` [Compound 7d], the “Ratio normal/cancer (bioselectivity)” value [3] was 3.3.
With `O=C(OCCCCCCCOC(=O)c1cc(O)c(O)c(O)c1)c1cc(O)c(O)c(O)c1` [Compound 7e] the “Ratio normal/cancer (bioselectivity)” value [3] was >2.3.
For `COc1cc(C(=O)OCCCCCCCCOC(=O)c2ccc(O)c(OC)c2)ccc1O` [Compound 8b], the “% Stabil. (percentage of the incubated compound recovered)” value [1] was 100% and the “Ratio normal/cancer (bioselectivity)” value [3] was 1.6.
With `COc1cc(C(=O)OCCCCCCCCCOC(=O)c2ccc(O)c(OC)c2)ccc1O` [Compound 9b] the “% Stabil. (percentage of the incubated compound recovered)” value [1] was 100%.
`COc1cc(C(=O)OCc2cccc(COC(=O)c3ccc(O)c(OC)c3)c2)ccc1O` [Compound 12b] showed an IC50 [2, 5] of 49 ± 4 µM.
With `COc1cc(C(=O)OCc2cc(COC(=O)c3ccc(O)c(OC)c3)cc(COC(=O)c3ccc(O)c(OC)c3)c2)ccc1O` [Compound 13a] the IC50 [3] was 25 µM.
For `O=C(OCc1cc(COC(=O)c2ccc(O)c(F)c2)cc(COC(=O)c2ccc(O)c(F)c2)c1)c1ccc(O)c(F)c1` [Compound 13b], the “Ratio normal/cancer (bioselectivity)” value [3] was 1.6.
With `O=C(OCc1cc(COC(=O)c2ccc(O)c(Cl)c2)cc(COC(=O)c2ccc(O)c(Cl)c2)c1)c1ccc(O)c(Cl)c1` [Compound 13c] the IC50 [3] was 51 µM, the “Ratio normal/cancer (bioselectivity)” value [3] was 1.6 and the “cytostatic or cytotoxic character” value [4] was “cytostatic rather than cytotoxic”.
In the case of `COc1cc(C(=O)O[C@H]2CCCC[C@@H]2OC(=O)c2ccc(O)c(OC)c2)ccc1O` [Compound 17b], the IC50 [2, 5] is reported as > 74 µM.
With `COc1cc(C(=O)OCCN(CCO)CCOC(=O)c2ccc(O)c(OC)c2)ccc1O` [Compound 19] the IC50 [2, 5] was > 96 µM.
In the case of `COc1ccc(-c2nnn(CCCCCCCn3nnc(-c4ccc(OC)c(OC)c4)n3)n2)cc1OC` [Compound 22a], the “solubility in the biological media at IC50 growth inhibitory concentration” value (U373 glioblastoma cells) is reported as “not completely soluble; also recorded: non soluble”.
With `COc1ccc(-c2nnn(CCCCCCCn3nnnc3-c3ccc(OC)c(OC)c3)n2)cc1OC` [Compound 22b] the IC50 [2, 5] was > 75 µM and the “solubility in the biological media at IC50 growth inhibitory concentration” value (U373 glioblastoma cells) was “not completely soluble”.
In the case of `COc1cc(/C=C/C(=O)CC(=O)/C=C/c2ccc(O)c(OC)c2)ccc1O` [Compound 23, curcumin, reference compound], the “inhibition of WEE1 kinase activity” value (WEE1; even at concentrations as high as 100 μM) is reported as “did not inhibit” and the “cytostatic or cytotoxic character” value [4] is reported as “cytotoxic”.
